These results are taken from ChEMBL document CHEMBL1144934, “Efficacious and orally bioavailable thrombin inhibitors based on a 2,5-thienylamidine at the P1 position: discovery of N-carboxymethyl-d-diphenylalanyl-l-prolyl[(5-amidino-2-thienyl)methyl]amide” (J Med Chem, 2003).

As a reminder, the Ki is a dissociation constant, usually derived from enzyme kinetics or from competition with a known ligand. For orientation: half-life means the time needed for the level to fall by half in the phase considered. As a reminder, the Cmax is the highest concentration seen after dosing. As usually defined, the inhibition in vivo is the percentage by which the read-out fell short of the control. For orientation: clearance means the rate of elimination divided by the concentration.

Several values for one entry are separate records, joined by “and”; a condition that tells them apart may be missing. Identical values can stand only once.

Data set [1] in a line: Half life of compound (t 1/2) was evaluated at 5 mg/kg after postoral dosing. It is filed as functional, organism-based. Details: dose 5 mg/kg.
The species entered for data set [2] is Homo sapiens.
Another data set deals with Coagulation factor X (Homo sapiens, UniProt P00742). Description: In vitro inhibition constant (Ki) against human Coagulation factor X was determined.
Data set [3] deals with thrombin (Homo sapiens) & trypsin (Bos taurus). Description: Selectivity of compound was determined between thrombin and bovine trypsin.
Data set [4] in a line: In vitro metabolic stability was determined using liver S9 fraction from monkey at initial concentration of 20 uM. In kind it is ADME, subcellular. The following applies: simiiformes, read-out: Recovery. In outline:
(§1)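 Liver S9 (9000g supernatant of homogenate in Tris-acetate pH 7.4, KCl, EDTA) from rat, dog, monkey (pooled, n = 2) or human (n = 2); 20 µM final compound with NADPH generating system and S9 6.72 mg/mL in 100 mM phosphate pH 7.4, 37 °C. Samples methanol-deproteinized, HPLC; recovery after 30 min reported; no-NADPH control.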

The nature of data set [5]: Half life of compound (t 1/2) was evaluated at 2.5 mg/kg after intravenous dosing. It is filed as functional, organism-based. Details: dose 2.5 mg/kg.
The next data set deals with T1, Serine protease 1 (Bos taurus, UniProt P00760).
T1 sequence (P00760 whole entry): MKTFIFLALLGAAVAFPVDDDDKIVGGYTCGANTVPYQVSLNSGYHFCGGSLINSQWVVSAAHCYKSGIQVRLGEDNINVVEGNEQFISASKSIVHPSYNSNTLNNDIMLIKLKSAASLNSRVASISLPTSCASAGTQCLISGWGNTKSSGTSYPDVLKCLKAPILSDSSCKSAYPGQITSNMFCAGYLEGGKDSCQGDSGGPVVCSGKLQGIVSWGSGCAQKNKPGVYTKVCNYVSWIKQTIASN
Description: In vitro inhibition constant (Ki) against […] trypsin was determined.

Data set [6] in a line: Half life of compound was determined after intravenous dosing at 10 mg/kg in rat. The following applies: in vivo. It is filed as ADME, organism-based. Details: dose 10 mg/kg, route intravenous. In outline:
(§2)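 Male Sprague–Dawley rats (250–300 g), femoral artery and vein cannulated under light ether anesthesia; after recovery, 10 mg/kg given via femoral vein. Arterial blood sampled at 0, 1, 5, 15, 30, 60, 90, 120, 180, 240 min, collected into heparinized tubes, deproteinized with 2 volumes methanol, centrifuged; supernatant analyzed by HPLC (0.1% TFA/acetonitrile 81:19).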

The subject of data set [7] is Rattus norvegicus. Description: Ex vivo activated clotting time was measured in rat plasma at 1 mg/kg. In kind it is functional.
The subject of data set [8] is Canis lupus familiaris. Description: Bioavailability of compound (F %) was evaluated at 5 mg/kg in dog. In kind it is functional, organism-based.
Data set [9] is described as follows: Area under curve (AUC) was determine after oral dosing at 20 mg/kg in monkey.
A short description of data set [10]: Clearance value was determined after intravenous dosing at 2.5 mg/kg. Details: dose 2.5 mg/kg. In kind it is functional, organism-based.
The nature of data set [11]: Area under curve (AUC) was determined after intravenous dosing at 10 mg/kg in rat. The note with it: in vivo. In kind it is ADME, organism-based. More on the design: dose 10 mg/kg, route intravenous. In outline:
as §2

Data set [12] in a line: Selectivity of compound was determined between thrombian and human t-PA.
The nature of data set [13]: Time of maximum plasma concentration of compound in monkey at 5 mg/kg was determined. It is filed as functional, organism-based. Details: dose 5 mg/kg.
The target of a further data set is Trypsin (Homo sapiens, UniProt P07477+P07478+P35030). Briefly: In vitro inhibition constant (Ki) against human trypsin was determined. It is filed as protein assay.
A short description of data set [14]: Maximal plasma concentration in monkeys after 20 mg/kg oral dose. The note with it: cynomolgus monkey.
Another data set concerns Primates. Briefly: Bioavailability of compound(F %) was evaluated at mg/kg in Monkey. It is filed as functional, organism-based.
The nature of data set [15]: In vitro metabolic stability was determined using liver S9 fraction from dog at initial concentration of 20 uM. In kind it is ADME, Canis lupus familiaris. The note with it: read-out: Recovery. In outline: as §1
Data set [16] in a line: Half life of compound (t 1/2) was evaluated at 2 mg/kg after intravenous dosing in monkey. It is filed as functional, organism-based. Details: dose 2 mg/kg.
Data set [17] is described as follows: Steady state volume of distribution (Vdss) was evaluated at 2.5 mg/kg after intravenous dosing. Details: dose 2.5 mg/kg. It is filed as functional, organism-based.
The nature of data set [18]: Steady state volume of distribution (Vdss) was determined after intravenous dosing at 10 mg/kg in rat. More on the design: dose 10 mg/kg, route intravenous. The following applies: in vivo, read-out: Vdss. It is filed as ADME, organism-based. In outline: as §2
A short description of data set [19]: Selectivity of compound was determined between thrombin and human plasmin.
Data set [20] in a line: Area under curve (AUC) was determine after postoral dosing at 5 mg/kg in dog. In kind it is functional, organism-based. More on the design: dose 5 mg/kg.
Data set [21] has as its system Rattus norvegicus. Description: In vivo inhibition of thrombus formation in thromboplastin-induced deep vein thrombosis (DVT) rat model after iv bolus dosing at 1 mg/kg. It is filed as functional.
The target in data set [22] is Tissue-type plasminogen activator (Homo sapiens, UniProt P00750). Briefly: In vitro inhibition constant (Ki) against human Tissue type plasminogen activator was determined.
Data set [23] in a line: Clearance value was determined after intravenous dosing at 10 mg/kg in rat. It is filed as ADME, organism-based. More on the design: dose 10 mg/kg, route intravenous. The following applies: in vivo. In outline:
as §2

For data set [24], the species on record is Rattus norvegicus. Briefly: In vitro concentration of inhibitor to double the activated partial thromboplastin time was evaluated in rat. In kind it is functional. In outline: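 Rat plasma mixed with inhibitor and an equal volume of aPTT reagent (Platelin LS), incubated 5 min at 37 °C, then 100 μL of 25 mM CaCl2 added. Clotting time read on an automatic coagulometer. Value taken as the inhibitor concentration that doubles aPTT.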

The species entered for data set [25] is Rattus norvegicus. Briefly: Ex vivo concentration of inhibitor to double the activated clotting time was measured in rat plasma. It is filed as functional.
A short description of data set [26]: Area under curve (AUC) was determine after intravenous dosing at 2 mg/kg in monkey. In kind it is functional, organism-based. Details: dose 2 mg/kg.
Data set [27] concerns Canis lupus familiaris. Description: Area under curve (AUC) was determine after intravenous dosing at 2.5 mg/kg in dog.
Data set [28] in a line: Maximal plasma concentration in dogs after 5 mg/kg oral dose. It is filed as ADME, organism-based, Canis lupus familiaris. Details: dose 5 mg/kg, route oral. The note with it: dog.
The species named for data set [29] is Homo sapiens. Briefly: (§3) In vitro metabolic stability was determined using liver S9 fraction from human at initial concentration of 20 uM. It is filed as ADME. The note with it: 20 µM. In outline:
as §1

Data set [30] in a line: as §3. The note with it: liver S9 fraction, read-out: Recovery. In kind it is ADME. In outline:
as §1

A short description of data set [31]: Bioavailability in rat. In kind it is ADME, organism-based. The following applies: in vivo.
Data set [32] in a line: Clearance was determined after intravenous dosing at 2 mg/kg in monkey. It is filed as functional, organism-based. More on the design: dose 2 mg/kg.
Data set [33] can be described thus: Steady state volume of distribution (Vdss) was evaluated at 2 mg/kg after intravenous dosing in monkey. It is filed as functional, organism-based. More on the design: dose 2 mg/kg.
Data set [34] can be described thus: Half life of compound (t 1/2) was evaluated at 20 mg/kg after postoral dosing in monkey. It is filed as functional, organism-based. More on the design: dose 20 mg/kg.
For another data set, the target named is Plasminogen (Homo sapiens, UniProt P00747). Description: In vitro inhibition constant (Ki) against human plasmin was determined.
Data set [35] has as its target Thrombin and coagulation factor X (Homo sapiens) (UniProt P00734+P00742). Briefly: Selectivity of compound was determined between thrombin and human factor Xa. In kind it is protein assay.
The target in data set [36] is Thrombin & trypsin (Homo sapiens) (UniProt P00734+P07477+P07478+P35030). Briefly: Selectivity of compound was determined between thrombin and human trypsin. It is filed as protein assay.
Another data set deals with Prothrombin (Homo sapiens, UniProt P00734). Briefly: In vitro inhibition constant (Ki) against human thrombin.
Data set [37] is described as follows: Area under curve (AUC) was determine after intravenous dosing at 10 mg/kg. It is filed as ADME, organism-based. Details: dose 10 mg/kg, route intravenous. The following applies: in vivo.

Sequence of Thrombin and coagulation factor X (Homo sapiens) (P00742 whole entry, looked up, other chains not shown): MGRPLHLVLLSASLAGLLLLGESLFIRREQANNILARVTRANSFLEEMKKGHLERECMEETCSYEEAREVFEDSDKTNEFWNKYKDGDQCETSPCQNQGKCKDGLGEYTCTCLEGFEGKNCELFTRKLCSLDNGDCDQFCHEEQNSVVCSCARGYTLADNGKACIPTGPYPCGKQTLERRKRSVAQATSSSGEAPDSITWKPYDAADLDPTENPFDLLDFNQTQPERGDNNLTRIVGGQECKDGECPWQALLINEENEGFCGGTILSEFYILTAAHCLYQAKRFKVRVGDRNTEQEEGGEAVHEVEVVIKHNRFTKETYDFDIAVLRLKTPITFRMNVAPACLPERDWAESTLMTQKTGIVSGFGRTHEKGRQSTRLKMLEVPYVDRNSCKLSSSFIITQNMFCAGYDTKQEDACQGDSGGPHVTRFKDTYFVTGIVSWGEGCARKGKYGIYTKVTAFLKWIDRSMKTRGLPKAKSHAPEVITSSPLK
Sequence of Tissue-type plasminogen activator (P00750 whole entry): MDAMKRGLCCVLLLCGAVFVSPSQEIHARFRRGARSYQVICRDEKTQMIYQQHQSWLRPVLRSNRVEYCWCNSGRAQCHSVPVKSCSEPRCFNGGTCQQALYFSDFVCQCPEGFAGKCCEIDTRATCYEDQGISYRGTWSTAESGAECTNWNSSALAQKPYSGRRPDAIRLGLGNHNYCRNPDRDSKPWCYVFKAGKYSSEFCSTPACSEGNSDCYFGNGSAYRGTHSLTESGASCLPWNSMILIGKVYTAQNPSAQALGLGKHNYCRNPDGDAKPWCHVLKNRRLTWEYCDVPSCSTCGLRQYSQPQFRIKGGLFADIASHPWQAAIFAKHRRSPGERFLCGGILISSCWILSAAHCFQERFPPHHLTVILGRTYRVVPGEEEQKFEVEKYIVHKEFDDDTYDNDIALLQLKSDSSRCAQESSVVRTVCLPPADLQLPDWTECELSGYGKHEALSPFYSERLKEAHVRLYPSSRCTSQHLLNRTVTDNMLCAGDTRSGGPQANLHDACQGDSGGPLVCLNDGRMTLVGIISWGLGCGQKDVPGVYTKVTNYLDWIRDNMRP
Sequence of Coagulation factor X (P00742 41-179 limits assumed): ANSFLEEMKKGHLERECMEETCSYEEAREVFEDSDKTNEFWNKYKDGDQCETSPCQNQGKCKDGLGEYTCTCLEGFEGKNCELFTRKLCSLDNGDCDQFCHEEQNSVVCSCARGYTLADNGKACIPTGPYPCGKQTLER
Sequence of Coagulation factor X (P00742 235-488 limits assumed): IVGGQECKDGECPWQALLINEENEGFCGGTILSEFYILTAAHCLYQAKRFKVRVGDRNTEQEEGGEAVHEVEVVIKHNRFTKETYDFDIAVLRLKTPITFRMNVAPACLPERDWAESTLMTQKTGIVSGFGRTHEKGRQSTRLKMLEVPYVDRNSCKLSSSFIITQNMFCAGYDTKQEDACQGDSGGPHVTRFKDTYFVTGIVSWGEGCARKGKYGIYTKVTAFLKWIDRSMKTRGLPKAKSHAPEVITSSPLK
Sequence of Plasminogen (P00747 97-580 limits assumed): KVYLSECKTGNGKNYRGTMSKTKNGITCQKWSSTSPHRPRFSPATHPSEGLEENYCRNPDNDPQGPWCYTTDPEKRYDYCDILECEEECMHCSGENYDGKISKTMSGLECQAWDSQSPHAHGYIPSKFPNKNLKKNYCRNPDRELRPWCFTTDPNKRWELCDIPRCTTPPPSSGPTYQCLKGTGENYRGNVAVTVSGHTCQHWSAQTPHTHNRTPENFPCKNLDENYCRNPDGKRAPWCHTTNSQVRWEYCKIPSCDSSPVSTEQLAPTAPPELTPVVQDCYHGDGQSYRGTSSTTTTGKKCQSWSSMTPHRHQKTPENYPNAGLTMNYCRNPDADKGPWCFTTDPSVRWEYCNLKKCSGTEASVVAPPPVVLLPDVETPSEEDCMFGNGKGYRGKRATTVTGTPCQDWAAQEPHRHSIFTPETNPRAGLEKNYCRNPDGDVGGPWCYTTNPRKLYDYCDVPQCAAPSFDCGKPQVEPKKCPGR
Sequence of Plasminogen (P00747 581-810 limits assumed): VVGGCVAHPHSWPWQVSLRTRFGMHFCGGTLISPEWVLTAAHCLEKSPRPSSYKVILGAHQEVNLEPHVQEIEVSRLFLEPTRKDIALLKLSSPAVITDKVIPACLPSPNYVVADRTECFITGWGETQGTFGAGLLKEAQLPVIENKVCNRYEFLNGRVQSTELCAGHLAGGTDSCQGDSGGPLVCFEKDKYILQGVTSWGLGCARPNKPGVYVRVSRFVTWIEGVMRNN

As to `N=C(N)c1ccc(CNC(=O)[C@@H]2CCCN2C(=O)[C@H](NCC(=O)O)C(c2ccccc2)c2ccccc2)s1`, the T1/2 stood at 1.13 h in data set [1], 54 min in data set [5], 23 min in data set [16] and 58 min in [34]. Moreover, the results for the APTT in the data set listed under Homo sapiens [2] and in the data set listed under Rattus norvegicus [24] were 0.23 µM and 0.97 µM, respectively. For the same compound, the Ki at Coagulation factor X came to 2250 nM; on Serine protease 1, 3 nM; at Trypsin it was 0.3 nM; in data set [22] it was 433 nM; on Plasminogen it was 7.4 µM. In addition, the Selectivity was 200 in data set [3]; greater than 10000 in data set [12]; greater than 10000 in data set [19]; greater than 10000 in data set [35]; 20 in [36]. Moreover, the remaining at 20 µM was found to be 83% in [4], 99% in [15] and 95% in data set [30]. In addition, the half-life in data set [6] is 47 min. The compound also displayed an ACT in the data set with Rattus norvegicus [7] of 12. Also, the bioavailability in the data set on Canis lupus familiaris [8] worked out at 42%; in the data set with Primates, 15%; in data set [31], 43%. The AUC in [9] was 5150 ng·h/mL; in data set [11] it was 17600 ng·h/mL; in [20] it was 6050 ng·h/mL; in data set [26], 3420 ng·h/mL; in the data set with Canis lupus familiaris [27], 7620 ng·h/mL. Besides, the CL (mL.min-1.kg-1) in [10] turned out to be 5.9; in data set [32] it was 9.8. Besides, the Tmax in data set [13] is 0.5 h and 1.5 h. Further, the Cmax came out at 2100 ng/mL in [14] and 3800 ng/mL in data set [28]. The values for the Vdss in data set [17] and in data set [33] were 0.223 L/kg and 0.23 L/kg, respectively. Moreover, the Vd in [18] is 0.258 L/kg. This compound also returned an inhibition in vivo at 1 mg/kg in the data set with Rattus norvegicus [21] of 100%. In data set [23], the clearance was 9.6 mL/min/kg. For the same compound, the “Concentration to double activated clotting time” value in the data set listed under Rattus norvegicus [25] amounted to 0.85 µM. This compound also came in with a Recovery in the data set filed under Homo sapiens [29] of 95%.
On to `N=C(N)c1csc(CNC(=O)[C@@H]2CCCN2C(=O)[C@H](NCC(=O)O)C(c2ccccc2)c2ccccc2)n1`, for which the half-life in data set [6] stood at 50 min. Further, the inhibition constant (Ki) at Prothrombin was 0.64 nM. The Vd in data set [18] was found to be 0.189 L/kg. This compound also returned a clearance in data set [23] of 6 mL/min/kg. In data set [37], the AUC was 29100 ng·h/mL. For the same compound, in [31], the bioavailability is 21%.
